Assays:
Type in all cases: tissue-based
[1] = molecular target: T1, Amine oxidase [flavin-containing] B (Rattus norvegicus, UniProt P19643); test: Inhibition of MAO-B in rat liver homogenate by spectrophotometry-based Holt method
T1 sequence (P19643 whole entry): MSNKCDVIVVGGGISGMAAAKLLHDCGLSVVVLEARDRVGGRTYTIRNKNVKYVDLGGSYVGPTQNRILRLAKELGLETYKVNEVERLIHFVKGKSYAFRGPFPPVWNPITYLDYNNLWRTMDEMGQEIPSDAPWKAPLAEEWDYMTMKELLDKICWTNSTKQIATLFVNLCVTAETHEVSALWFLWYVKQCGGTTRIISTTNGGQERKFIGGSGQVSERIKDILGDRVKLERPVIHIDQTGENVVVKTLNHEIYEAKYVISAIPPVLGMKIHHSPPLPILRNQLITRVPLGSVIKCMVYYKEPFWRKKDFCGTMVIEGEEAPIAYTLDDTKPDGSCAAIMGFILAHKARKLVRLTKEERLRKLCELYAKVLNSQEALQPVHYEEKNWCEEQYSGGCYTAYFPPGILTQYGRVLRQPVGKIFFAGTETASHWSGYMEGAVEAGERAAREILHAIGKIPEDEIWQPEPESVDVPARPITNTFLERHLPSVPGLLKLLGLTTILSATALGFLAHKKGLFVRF

[2] = molecular target: T2, Amine oxidase [flavin-containing] A (Rattus norvegicus, UniProt P21396); test: Inhibition of MAO-A in rat liver homogenate by spectrophotometry-based Holt method
T2 sequence (P21396 whole entry): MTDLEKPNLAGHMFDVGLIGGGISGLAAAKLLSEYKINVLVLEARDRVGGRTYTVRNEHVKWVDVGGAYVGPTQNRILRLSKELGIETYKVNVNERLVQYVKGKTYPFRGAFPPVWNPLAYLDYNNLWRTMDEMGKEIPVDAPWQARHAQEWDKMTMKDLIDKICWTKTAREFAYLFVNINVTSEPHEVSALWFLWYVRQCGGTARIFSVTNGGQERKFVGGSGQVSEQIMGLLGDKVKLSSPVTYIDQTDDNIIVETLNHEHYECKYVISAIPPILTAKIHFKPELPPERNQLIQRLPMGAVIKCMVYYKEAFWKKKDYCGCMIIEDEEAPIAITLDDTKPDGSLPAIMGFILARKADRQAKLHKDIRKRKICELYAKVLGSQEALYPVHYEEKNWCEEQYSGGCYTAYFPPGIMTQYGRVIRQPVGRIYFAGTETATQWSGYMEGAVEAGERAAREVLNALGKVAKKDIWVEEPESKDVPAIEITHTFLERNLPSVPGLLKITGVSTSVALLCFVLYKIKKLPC

Rattus norvegicus = organism: Rattus norvegicus; test: Selectivity ratio of Ki for MAO-A in rat liver homogenate to Ki for MAO-B in rat liver homogenate
In short: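 Rat liver MAO; isoform isolated by blocking the other with pargyline or clorgyline. p-Tyramine substrate (2.5 mM for MAO-B). Inhibitor (DMSO) pre-incubated with homogenate 60 min, 37 °C. Holt coupled assay (vanillinic acid, 4-aminoantipyrine, peroxidase; potassium phosphate pH 7.6) read at 498 nm, 37 °C, 60 min. Ki from kinetics, mean of three experiments; index = Ki(MAO-A)/Ki(MAO-B).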

Structure (SMILES) | Ki [1] [µM] | Ki [2] [µM] | Ratio Ki (Rattus norvegicus)
O=S(=O)(c1ccccc1)N1N=C(c2ccccc2O)CC1c1ccccc1O (stereo not given) | 1550 | 0.91 | –
N=C(NO)N1N=C(c2ccccc2O)CC1c1ccccc1O (stereo not given) | 96.8 | 15.7 | –
N=C(NO)N1N=C(c2ccccc2O)CC1c1ccc(O)cc1 (stereo not given) | 210 | 10.6 | –
Oc1ccccc1C1=NNC(c2ccccc2O)C1 (stereo not given) | 0.78 | 3.7 | 4.74
Oc1ccc(C2CC(c3ccccc3O)=NN2)cc1 (stereo not given) | 0.6 | 3.9 | 6.49
Cc1ccc(S(=O)(=O)N2N=C(c3ccccc3O)CC2c2ccc(O)cc2)cc1 (stereo not given) | – | 0.6 | –
O=C(c1ccccc1)N1N=C(c2ccccc2O)CC1c1ccccc1O (stereo not given) | – | 0.8 | –
O=C(c1ccccc1)N1N=C(c2ccccc2O)CC1c1ccc(O)cc1 (stereo not given) | 20300 | 5.77 | –
O=S(=O)(c1ccccc1)N1N=C(c2ccccc2O)CC1c1ccc(O)cc1 (stereo not given) | 700 | 0.68 | –
Cc1ccc(S(=O)(=O)N2N=C(c3ccccc3O)CC2c2ccccc2O)cc1 (stereo not given) | 620 | 0.36 | –
